Assay: Toxicity liver stage against HepG2, at 10uM
Type: cell-based
Design: test concentration 10 uM, cell line HepG2-A16-CD81EGFP
Conditions: human, HepG2-A16-CD81EGFP cells; read-out: INHIBITION
How it was run: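 Uninfected HepG2-A16-CD81EGFP cells, 3 × 10^3 per well, 1536-well, plated on prespotted compound at 10 μM final, parasite-free screening media added to match infected plates; puromycin 10 μM positive, DMSO 0.5% negative; run in parallel with 48 h PbLuc assay at 37 °C, 5% CO2; viability by CellTiter-Glo luminescence, normalized to controls.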

SMILES | cytotoxicity at 10 µM [%]
COc1ccc(C(=O)NCc2ccc(C(=O)O)o2)cc1 | -0.806
Cc1ccc(NCc2ccccc2C#N)cc1-n1cnnn1 | 4.25
O=C(NC[C@H]1C[C@@H]2CCN1C[C@@H]2CN1CCCC1)c1ccco1 | -3.84
Clc1ccc(-c2nnc([C@H]3CCN(C4CCCCC4)C3)o2)cc1 | -120
CC1(C)[C@H](Cc2cc(CN3CCOCC3)on2)C[C@@H]1NC(=O)C1CCC1 | -6.67
CC(C)(C)NC(=O)C[C@@H]1CCNC[C@@H]1Cc1cc(C(C)(C)C)on1 | 4.37
O=C(Nc1ccc(Br)cc1F)c1ccc(N2CCCCC2)nn1 | 1.16
O=C(NCC1(O)CCOc2ccccc21)Nc1ccc2c(c1)OCO2 (configuration not stated) | -5.12
Cc1ccccc1NC(=O)NCCn1nc(C(F)(F)F)n(C)c1=O | -1.68
O=C([C@H]1COC[C@H]2CN(C3CCOCC3)C[C@H]21)N1CCCCO1 | 5.22
CC(=O)Nc1sc2c(c1C(=O)O)CCc1ccccc1-2 | 0.513
COCc1n[nH]/c(=N\C(=O)c2c3c(nc4onc(C)c24)CCC3)s1 | -4.41
CC(C(=O)Nc1ccccn1)n1ccc(C(F)(F)F)n1 (configuration not stated) | 2.74
CCn1nc(C)c2nnn(CC(=O)Nc3ccc(C)c(C)c3)c(=O)c21 | 5.75
CCc1c(O)nc2nc(N3CCOCC3)nn2c1C | 10.8
CCn1c(Nc2ccccc2OC)nc2c(C)nn(C)c2c1=O | 15.8
CCCC(=O)N1CCC(Nc2nc(O)cc(-c3ccsc3)n2)CC1 | 5.46
Cc1cn([C@H]2CCNC[C@]2(C)O)c(=O)[nH]c1=O | -6.22
Cc1cc(-c2ccc(=O)n(CCNC(=O)C3CCC3)n2)c(C)o1 | -2.32
Cc1cc(C)n(CCNCc2cc(-c3ccc(F)cc3)c[nH]c2=O)n1 | -5.24
CO[C@@H]1CCC[C@@H](NC(=O)C(C)(C)c2cccc(F)c2)[C@H]1O | -1.09
CN(CCc1ccccc1)Cc1cnc(C2(C)CCCCO2)nc1 (configuration not stated) | 1.99
CNc1ncccc1CN1CCC1c1cc(N)nc(C)n1 (configuration not stated) | 15.9

SMILES | cytotoxicity at 10 µM [%]
CCNC(=O)C1(Cc2cc(-c3ccccc3)no2)CCCN(C)C1 (configuration not stated) | 5.31
CC(C)c1cn(CC(=O)NC2CC(=O)N(CCc3ccccc3)C2)nn1 (configuration not stated) | -15.1
CNC(=O)c1ccc(-c2ccc(CNC(=O)COC)cc2)nc1C | -5.52
Cc1ccnc(C2CCN(c3ccnc(C)n3)C2)n1 (configuration not stated) | -0.485
Cn1ccnc1CN1CCCC(CCCc2ccccn2)(C(N)=O)C1 (configuration not stated) | 2.83
Cc1nccc(N2CCCC2CCNS(C)(=O)=O)n1 (configuration not stated) | 0.146
Cc1nc(C2CCCN2C(=O)Cc2cccc(F)c2)nc(O)c1C (configuration not stated) | -26.9
CCc1ncc(CN2CCN(CCOC)CC2)cn1 | -21.7
Cc1ccccc1S(=O)(=O)N1CCC(c2[nH]ncc2C)C1 (configuration not stated) | -21.1
Cc1cc(-c2cnc(N3CCC(O)CC3)nc2-c2cccnc2C)on1 | -25.2
Cc1cc2c(=O)n3c(nc2s1)CCN(C(=O)c1ccnn1C(C)C)CC3 | -6.46
COCCN(C(=O)c1cnccn1)c1nc2c(s1)CCc1c-2cnn1C | -24.3
COc1ccc(C(C)NCc2cccs2)cc1Cn1cccn1 (configuration not stated) | 10.2
CCOCC(O)CNc1cncc(Br)c1 (configuration not stated) | 4.21
Cc1ncc(CNC(=O)NCc2c(F)cccc2OC(F)F)s1 | -4.27
CCOCCN1CCN(CC2(O)CCCCC2)CC1 | 1.34
O=C(CCn1cncn1)NCCOc1cccc(Cl)c1 | 1.58
O=C(CNC1(CCO)CCOCC1)Nc1ccc(F)cc1F | -41.6
Cc1ccccc1Cc1nc(CSc2nnc(N)n2C)no1 | 5.26
Cc1ccn(CC(=O)NCCCOc2ccccc2F)c(=O)c1 | -5.79
O=C(CCc1nc(-c2cccnc2)no1)NCC1CCN(C2CC2)C1 (configuration not stated) | 0.113
CCn1ccnc1CN1CCN(c2ncnc3ccsc23)CC1C (configuration not stated) | 3.04
N#Cc1ccnc(N2CCN(CC(O)c3ccc(F)cc3)CC2)c1 (configuration not stated) | 2.99

SMILES | cytotoxicity at 10 µM [%]
Cc1csc(N2CCN(C(=O)c3cc(Cl)c[nH]3)CC2)n1 | -2.82
Cc1cc(F)ccc1CCNC(=O)NCC(C)N1CCOCC1 (configuration not stated) | -1.35
O=C(NCc1ccccn1)NCC(O)c1ccccc1C(F)(F)F (configuration not stated) | -0.36
CCCN(CCC)Cc1nnsc1Cl | 10.3
Cc1ccc(CN(C(=O)NCC(c2cccs2)N(C)C)C2CC2)o1 (configuration not stated) | -4.24
Cn1cnnc1CCNC(=O)c1cnn(Cc2ccccc2)c1 | -0.722
CC(C)c1nc(C2CCCN2CCc2ccccn2)no1 (configuration not stated) | 3.38
CCNC(=O)N1CCc2ccc(NC(=O)NCC3CC3)cc21 | 3.53
Cc1cc(S(=O)(=O)N2CCCc3cc(F)cc(F)c32)sc1C(=O)O | 21.8
O=C(c1ccc[nH]1)N1CCn2cc(Cn3cncn3)nc2C1 | -2.65
CN1CCN(CC2CC2)C(=O)c2cnc(N3CCCC3)nc21 | 5.08
NC(=O)c1nc(CN2CCOC(C(F)(F)F)C2)no1 (configuration not stated) | -3.39
CC(NC(=O)CCCn1cnc2ccccc2c1=O)c1ncn[nH]1 (configuration not stated) | -4.31
CCn1c(CN(C)C)nnc1C1CCN(Cc2ccc(C)s2)CC1 | 7.01
Cc1nnsc1CNC(=O)CSCc1ccccc1Cl | -2.85
COC(=O)[C@@H](NC(=O)c1coc(COc2cccc(F)c2)n1)C(C)C | -142
O=C(NCCCNc1cccnc1)c1ccc2nccn2c1 | -42.4
COCCCN(C(=O)c1ccc(-n2ccnc2)cc1)C1CCN(C)CC1 | -15.8
Cc1cc(=O)[nH]c(SC(C)C(=O)N2CCC(c3ncc[nH]3)CC2)n1 (configuration not stated) | -16.2
Nc1ccc(C(=O)N2CCCC(c3nccn3Cc3cscn3)C2)cn1 (configuration not stated) | -4.92
COc1ccc(/C=C/CN2CCN(c3ncccc3C(N)=O)CC2)cc1 | -8.88
Cc1cc(N2Cc3cnc(CC(C)C)nc3C2)nc(N)n1 | -5.64
Cc1csc(CCNC(=O)C2CCCN(C3CCOCC3)C2)n1 (configuration not stated) | 3.01

SMILES | cytotoxicity at 10 µM [%]
CCc1cnc(N2CCOC(CCOC)C2)nc1 (configuration not stated) | -3.88
CCc1ncc(C(=O)N2CCC(O)(CN3CCOCC3)C(C)(C)C2)cn1 (configuration not stated) | -4.6
COCCN1CC(=O)N2CC[C@@H](O)C[C@H]2C1=O | -8.03
COCc1nc(CN2CCN(c3ccc(OC)cc3)C(=O)C2C)no1 (configuration not stated) | 3.35
CCc1c(C(=O)N2CC[C@H](N3CCOCC3)[C@H](CCCO)C2)csc1C | -141
Cc1c(C(=O)N2CCC3(CCCN(CC4CC4)C3=O)C2)ccn1C (configuration not stated) | -3.92
CN(CCc1noc(C2CC2)n1)C(=O)C1(N2CCCC2)CCCC1 | -146
COCCCN(C)[C@@H]1c2ccccc2C2(CCNCC2)[C@H]1O | 1.73
CSc1ccc2cc(CN(C)CCO)c(=O)[nH]c2c1 | 5.76
Cc1nn(C)c2ncnc(N3CCCC(C)(O)C3)c12 (configuration not stated) | 0.541
Cc1ccccc1C(=O)Nc1ccc(OC2CCN(C)CC2)cc1 | -1.57
CC(C)N(Cc1nccn1C)C(=O)c1cc(Cl)c[nH]c1=O | -0.723
O=C(NCCN1CCNC1=O)c1cc(-c2ccc(O)cc2)n[nH]1 | 6.27
CCn1ncnc1C(C)NC(=O)C1CCN(C(=O)COC)CC1 (configuration not stated) | 2.82
Cc1nc(N2CCN(C)CC2)ncc1C(=O)N1CC(C)(C)C(C)(O)C1 (configuration not stated) | 18.5
Cc1cc(C)n(CC2CCCN2C(=O)c2cccc3c2OCCO3)n1 (configuration not stated) | -11.8
COc1c(CNC2CCc3ccccc32)c(C(C)C)nn1C (configuration not stated) | 0.441
COc1c(CNCCNC(=O)c2ccc(C)c(F)c2)c(C)nn1C | -3.33
CCOC1CCCN(C(=O)c2nn(-c3ccccc3F)cc2O)C1 (configuration not stated) | -4.62
CC(C)n1ncc2cc(NC(=O)N3CCSCC3)cnc21 | -5.07
Cc1nnc2n1CCN(C(C(=O)N1CCCCC1)c1ccccc1)C2 (configuration not stated) | -5.83
Cc1ccsc1CNC(=O)N1CCC(Cc2cnn(C)c2)C1 (configuration not stated) | -6.6
CCNc1cc2c(nn1)CCN(C(=O)C1CCc3ccccc31)C2 (configuration not stated) | 0.169

SMILES | cytotoxicity at 10 µM [%]
COc1ccccc1C(C)NC(=O)N1CCC(n2cncn2)CC1 (configuration not stated) | 2.85
CCOc1ccc(C(=O)N2CCCS2(=O)=O)cc1OC | -7.42
CN(C)CC1CN(Cc2coc(-c3cccc(F)c3)n2)CCO1 (configuration not stated) | -17.2
CN(C)CC1CN(Cc2cccc(C(=O)N(C)C)c2)CCO1 (configuration not stated) | -0.729
Cc1noc(C)c1CN(C)C(=O)c1ccc(NC2CC2)nc1 | -4.94
Cn1nccc1C1CCN(Cc2csc(-c3ncccn3)n2)CC1 | -1.91
CC1CCCN(C(=O)c2cccc(CS(C)(=O)=O)c2)C1 (configuration not stated) | -1.42
Cc1nn(C)c(N(C)C)c1CNCc1cccc(OCCN(C)C)c1 | 1.38
CCn1ccnc1CN1CCN(C(C)C(=O)NC2CCCCC2)CC1 (configuration not stated) | -2.17
Cc1noc(C)c1CN1CCN(Cc2nccn2C)C(C)C1 (configuration not stated) | -5.38
CNS(=O)(=O)CCCN1CCCC1c1noc(C2CC2)n1 (configuration not stated) | -16.5
CC(C)CN1CCN(C(=O)NCc2cccnc2-n2cccn2)CC1 | 7.29
CCn1ccnc1CN1CCN(c2cc(C)nc(C3CCCN3)c2)CC1 (configuration not stated) | 2.19
COc1ccc(C2(NCc3c(C)nc4c(C)cccn34)CCCC2)cc1 | 3.79
O=C1COC2(CCN(Cc3cccs3)CC2)CN1c1cccnc1 | -125
Cc1cccc(CN2CC3C[C@]3(NC(=O)c3cccc(F)c3)C2)n1 (some centres not stated) | -151
O=C(c1cnccn1)N1CCN2C[C@H](OCc3ccccc3)C[C@H]2C1 | 1.44
CCOCC1CN(Cc2ccco2)Cc2nccn2C1 (configuration not stated) | -142
O=C(c1cnccn1)N1C[C@@H]2C[C@@H](c3nc(C4CC4)cs3)O[C@@H]2C1 | -118
Oc1cccc(CN2C[C@@H]3CC[C@H]2CN(Cc2cccnc2)C3)c1 | -121

Source: ChEMBL document CHEMBL4513216, “Probing the Open Global Health Chemical Diversity Library for Multistage-Active Starting Points for Next-Generation Antimalarials” (ACS Infect Dis, 2020)
